According to paper PMC5458759 (Genes & Development, 2017):

Tests used:
[1] = system: ERL1^LRR–TMM^LRR complex; assay: Ligand competition assay, ERL1^LRR–TMM^LRR; type: binding, Arabidopsis; conditions: 10 µM EPF2-6xHis or EPF1-6xHis, increasing concentrations of EPFL9, 1 h at 4°C
In short: (§1)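 The ERf–TMM LRR complex was coexpressed in High Five cells and purified by Ni-NTA and gel filtration. It was incubated with 10 µM His-tagged EPF peptide, with or without varying concentrations of competing peptide, for 1 h at 4°C with gentle agitation. The mixture was then passed over Ni beads and washed four times. Eluate was boiled 5 min at 100°C in SDS loading buffer and read by SDS-PAGE with Coomassie staining.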

[2] = system: ERL1^LRR; assay: Gel filtration assay with ERL1^LRR; type: binding, Arabidopsis; conditions: 10 mM Bis-Tris pH 6.0, 100 mM NaCl; incubated 30 min at 4°C
In short: (§2)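 LRR ectodomains were expressed in High Five insect cells by baculovirus at 22°C; for complexes, the ERf and TMM viruses were added together. Protein was purified from the supernatant by Ni-NTA and then size exclusion. Receptor and EPF-family peptide were mixed, held 30 min at 4°C, then run on Superdex 200 in 10 mM Bis-Tris pH 6.0, 100 mM NaCl. Fractions were analysed by SDS-PAGE with Coomassie staining.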

[3] = system: ERL1^LRR–TMM^LRR complex; assay: Gel filtration assay with ERL1^LRR–TMM^LRR complex; type: binding, Arabidopsis; conditions: 10 mM Bis-Tris pH 6.0, 100 mM NaCl; incubated 30 min at 4°C
In short: as §2

[4] = system: ER^LRR–TMM^LRR complex; assay: Ligand competition assay, ER^LRR–TMM^LRR; type: binding, Arabidopsis; conditions: 10 µM EPF2-6xHis or EPF1-6xHis, increasing concentrations of EPFL9, 1 h at 4°C
In short: as §1

[5] = system: ERL1^LRR; assay: Biochemical assay of EPFL8 interaction; type: binding, Arabidopsis; conditions: Supplemental Fig. S11
[6] = system: ER^LRR; assay: Pull-down assay with 6xHis-tagged ER^LRR; type: binding, Arabidopsis; conditions: Ni resin, SDS-PAGE, Coomassie blue; without TMM^LRR
In short: (§3)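 Purified C-terminal 6xHis-tagged receptor LRR, from High Five cells, was mixed with excess EPF-family peptide and Ni resin for 30 min on ice. The resin was washed four times in 25 mM Tris pH 8.0, 250 mM NaCl, 15 mM imidazole, then heated 5 min at 100°C in SDS loading buffer. Bound protein was detected by SDS-PAGE with Coomassie staining.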

[7] = system: ERL1^LRR; assay: Pull-down assay with 6xHis-tagged ERL1^LRR; type: binding, Arabidopsis; conditions: Ni resin, SDS-PAGE, Coomassie blue; without TMM^LRR
In short: as §3

[8] = system: ER^LRR; assay: Gel filtration assay with ER^LRR; type: binding, Arabidopsis; conditions: 10 mM Bis-Tris pH 6.0, 100 mM NaCl; incubated 30 min at 4°C
In short: as §2

[9] = system: ERL2^LRR; assay: Pull-down assay with 6xHis-tagged ERL2^LRR; type: binding, Arabidopsis; conditions: Ni resin, SDS-PAGE, Coomassie blue; without TMM^LRR
In short: as §3

[10] = system: ERL2^LRR; assay: Gel filtration assay with ERL2^LRR; type: binding, Arabidopsis; conditions: 10 mM Bis-Tris pH 6.0, 100 mM NaCl; incubated 30 min at 4°C
In short: as §2

[11] = molecular target: T1, ERL1^LRR–TMM^LRR complex (Arabidopsis thaliana, UniProt C0LGW6;Q9SSD1); assay: ITC
T1 sequence 1: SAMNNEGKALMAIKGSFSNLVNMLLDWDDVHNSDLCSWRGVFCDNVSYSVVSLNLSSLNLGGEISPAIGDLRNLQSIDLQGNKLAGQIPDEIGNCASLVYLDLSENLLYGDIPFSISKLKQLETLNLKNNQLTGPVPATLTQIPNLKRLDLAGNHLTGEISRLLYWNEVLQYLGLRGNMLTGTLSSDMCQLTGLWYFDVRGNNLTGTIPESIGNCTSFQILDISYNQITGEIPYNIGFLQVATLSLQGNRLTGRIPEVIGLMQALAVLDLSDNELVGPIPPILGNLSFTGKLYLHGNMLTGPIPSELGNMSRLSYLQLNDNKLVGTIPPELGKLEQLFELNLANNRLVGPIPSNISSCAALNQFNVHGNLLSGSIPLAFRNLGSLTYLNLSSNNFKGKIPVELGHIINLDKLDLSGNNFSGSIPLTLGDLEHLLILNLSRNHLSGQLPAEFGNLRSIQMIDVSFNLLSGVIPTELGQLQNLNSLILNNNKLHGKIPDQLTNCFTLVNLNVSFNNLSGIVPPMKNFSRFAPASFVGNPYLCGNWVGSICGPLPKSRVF
T1 sequence 2: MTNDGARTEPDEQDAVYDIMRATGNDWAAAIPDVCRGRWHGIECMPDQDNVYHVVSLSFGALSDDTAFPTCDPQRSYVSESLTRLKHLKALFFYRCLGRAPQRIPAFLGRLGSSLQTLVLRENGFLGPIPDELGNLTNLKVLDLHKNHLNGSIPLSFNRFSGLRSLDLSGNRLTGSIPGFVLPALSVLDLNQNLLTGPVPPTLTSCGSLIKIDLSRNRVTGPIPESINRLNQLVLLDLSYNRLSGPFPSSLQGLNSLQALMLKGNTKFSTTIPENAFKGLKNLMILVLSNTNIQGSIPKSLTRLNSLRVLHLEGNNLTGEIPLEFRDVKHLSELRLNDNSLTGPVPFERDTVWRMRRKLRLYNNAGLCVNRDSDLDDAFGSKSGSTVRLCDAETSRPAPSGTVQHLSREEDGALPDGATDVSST

[12] = molecular target: T2, ERL2^LRR, extracellular LRR domain of ERL2 (Arabidopsis thaliana, UniProt Q6XAT2 28-580); assay: pull-down
T2 sequence: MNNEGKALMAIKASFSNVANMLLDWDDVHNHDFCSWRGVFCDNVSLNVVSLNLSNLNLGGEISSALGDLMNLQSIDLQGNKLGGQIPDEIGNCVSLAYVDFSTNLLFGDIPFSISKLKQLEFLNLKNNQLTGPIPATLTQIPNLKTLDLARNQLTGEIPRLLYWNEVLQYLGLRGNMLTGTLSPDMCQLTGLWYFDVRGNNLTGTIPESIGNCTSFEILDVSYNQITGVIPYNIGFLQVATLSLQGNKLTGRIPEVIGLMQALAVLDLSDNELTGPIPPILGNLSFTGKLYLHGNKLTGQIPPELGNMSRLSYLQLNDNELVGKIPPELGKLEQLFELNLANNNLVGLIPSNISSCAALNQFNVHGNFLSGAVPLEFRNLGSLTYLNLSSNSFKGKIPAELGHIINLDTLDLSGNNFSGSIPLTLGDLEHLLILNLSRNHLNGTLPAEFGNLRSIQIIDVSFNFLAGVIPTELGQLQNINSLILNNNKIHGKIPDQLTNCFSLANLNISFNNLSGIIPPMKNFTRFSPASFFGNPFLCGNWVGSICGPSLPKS

[13] = molecular target: T3, ER^LRR, extracellular LRR domain of ERECTA (ER) (Arabidopsis thaliana, UniProt Q42371 24-580); assay: pull-down
T3 sequence: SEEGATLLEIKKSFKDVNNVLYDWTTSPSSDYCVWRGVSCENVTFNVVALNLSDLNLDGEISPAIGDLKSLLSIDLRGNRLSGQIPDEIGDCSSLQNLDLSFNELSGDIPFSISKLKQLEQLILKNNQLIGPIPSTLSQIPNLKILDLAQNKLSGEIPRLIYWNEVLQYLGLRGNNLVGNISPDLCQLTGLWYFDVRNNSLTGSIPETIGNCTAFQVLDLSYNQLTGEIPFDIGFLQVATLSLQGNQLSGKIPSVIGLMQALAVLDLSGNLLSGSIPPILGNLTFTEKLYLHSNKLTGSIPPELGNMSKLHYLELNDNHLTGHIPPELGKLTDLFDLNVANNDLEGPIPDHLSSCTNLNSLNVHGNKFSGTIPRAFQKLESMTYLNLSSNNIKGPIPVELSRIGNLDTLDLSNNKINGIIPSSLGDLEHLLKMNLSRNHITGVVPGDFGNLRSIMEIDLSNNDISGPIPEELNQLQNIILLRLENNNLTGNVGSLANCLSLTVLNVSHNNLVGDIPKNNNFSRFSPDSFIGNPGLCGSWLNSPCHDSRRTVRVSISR

[14] = molecular target: T4, ERL1^LRR, extracellular LRR domain of ER-LIKE1 (ERL1) (Arabidopsis thaliana, UniProt C0LGW6 24-580); assay: pull-down
T4 sequence: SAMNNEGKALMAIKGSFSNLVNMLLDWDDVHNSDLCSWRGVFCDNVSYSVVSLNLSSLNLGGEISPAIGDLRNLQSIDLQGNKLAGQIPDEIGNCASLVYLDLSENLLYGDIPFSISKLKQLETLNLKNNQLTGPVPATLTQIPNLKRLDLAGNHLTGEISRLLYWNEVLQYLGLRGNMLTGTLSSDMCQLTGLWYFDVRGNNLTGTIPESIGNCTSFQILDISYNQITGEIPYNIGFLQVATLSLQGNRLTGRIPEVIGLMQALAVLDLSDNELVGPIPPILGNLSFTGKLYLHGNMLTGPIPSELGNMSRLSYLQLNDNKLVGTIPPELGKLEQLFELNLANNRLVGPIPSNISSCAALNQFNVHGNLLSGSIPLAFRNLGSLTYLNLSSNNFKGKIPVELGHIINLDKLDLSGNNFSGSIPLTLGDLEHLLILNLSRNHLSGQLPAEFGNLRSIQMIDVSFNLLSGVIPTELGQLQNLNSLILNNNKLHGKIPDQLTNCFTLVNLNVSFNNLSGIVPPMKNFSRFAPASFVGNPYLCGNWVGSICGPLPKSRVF

[15] = molecular target: T5, ER^LRR–TMM^LRR complex (Arabidopsis thaliana, UniProt Q42371;Q9SSD1); assay: pull-down
T5 sequence 1: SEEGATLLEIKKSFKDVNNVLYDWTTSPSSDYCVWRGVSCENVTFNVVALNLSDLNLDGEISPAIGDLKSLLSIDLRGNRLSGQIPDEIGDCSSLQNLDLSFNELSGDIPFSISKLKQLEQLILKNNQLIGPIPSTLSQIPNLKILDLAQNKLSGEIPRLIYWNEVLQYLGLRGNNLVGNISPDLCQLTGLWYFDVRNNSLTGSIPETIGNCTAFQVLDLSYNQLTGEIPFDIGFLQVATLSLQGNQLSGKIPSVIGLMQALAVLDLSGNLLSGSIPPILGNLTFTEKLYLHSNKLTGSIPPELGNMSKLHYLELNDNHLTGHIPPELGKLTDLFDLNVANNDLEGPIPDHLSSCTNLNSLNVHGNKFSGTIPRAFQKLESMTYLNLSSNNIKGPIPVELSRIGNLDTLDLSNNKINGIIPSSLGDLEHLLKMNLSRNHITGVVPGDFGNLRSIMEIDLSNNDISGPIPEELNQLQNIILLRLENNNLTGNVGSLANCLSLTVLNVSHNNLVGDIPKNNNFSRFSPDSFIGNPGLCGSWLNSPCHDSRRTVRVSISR
T5 sequence 2: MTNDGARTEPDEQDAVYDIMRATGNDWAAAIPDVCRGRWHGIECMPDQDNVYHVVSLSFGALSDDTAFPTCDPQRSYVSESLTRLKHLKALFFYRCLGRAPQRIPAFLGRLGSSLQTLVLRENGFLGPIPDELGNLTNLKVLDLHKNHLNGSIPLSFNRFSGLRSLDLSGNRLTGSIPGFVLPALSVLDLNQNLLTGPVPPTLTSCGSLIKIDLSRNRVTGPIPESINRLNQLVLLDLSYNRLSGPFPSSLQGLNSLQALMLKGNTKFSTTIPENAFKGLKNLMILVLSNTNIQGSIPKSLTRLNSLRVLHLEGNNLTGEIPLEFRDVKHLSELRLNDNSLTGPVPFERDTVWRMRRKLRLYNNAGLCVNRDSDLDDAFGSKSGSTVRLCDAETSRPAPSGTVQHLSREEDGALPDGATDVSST

[16] = molecular target: T4, ERL1^LRR, extracellular LRR domain of …; assay: ITC
[17] = molecular target: T3, ER^LRR, extracellular LRR domain of …; assay: SEC
[18] = molecular target: T4, ERL1^LRR, extracellular LRR domain of …; assay: SEC

Molecule: EPFL9: EPF family peptide, residues 58–102, promotes stomatal development (IGSTAPTCTYNECRGCRYKCRAEQVPVEGNDPINSAYHYRCVCHR)
- competition: amount of ERL1^LRR–TMM^LRR pulled down by EPF2 or EPF1 [1]: gradually decreased the amount
- interaction with ERL1^LRR alone in gel filtration [2]: weak interaction
- interaction with ERL1^LRR–TMM^LRR in gel filtration (comigration) [3]: much more EPFL9 was shifted to a higher-molecular-weight species and comigrated with the complex
- competition: amount of ER^LRR–TMM^LRR pulled down by EPF2 or EPF1 [4]: gradually decreased the amount

Molecule: EPFL8: EPF family peptide, residues 46–99 (MGSEPPVCATKCRNCKPCLPYLFDIRGAHDDDDDSEPYYPVKWICRCRDRVFEP)
- interaction with ERL1^LRR in the absence of TMM^LRR [5]: interacted

Molecule: EPFL4: EPF family growth regulatory peptide, residues 59–109 (PGSSPPTCRSKCGKCQPCKPVHVPIQPGLSMPLEYYPEAWRCKCGNKLFMP)
- interaction with ER^LRR in pull-down [6]: interacted strongly
- interaction with ERL1^LRR alone in gel filtration [2]: interacted strongly
- interaction with ERL1^LRR in pull-down [7]: interacted strongly
- interaction with ER^LRR alone in gel filtration [8]: interacted strongly
- interaction with ERL2^LRR in pull-down [9]: interacted strongly
- interaction with ERL2^LRR alone in gel filtration [10]: interacted strongly

B1: EPFL6 (CHALLAH, CHAL) peptide, residues 106–156 (peptide)
chain: LGSSPPRCSSKCGRCTPCKPVHVPVPPGTPVTAEYYPEAWRCKCGNKLYMP
- binding result [11]: binds
- binding result [12]: binds
- binding result [13]: binds
- binding result [14]: binds

Molecule: IGSTAPTCTYNECRGCRYKCRAEQVPVEGNDPINSAYHYRCVCHR [EPFL9 (STOMAGEN) peptide, residues 58–102]
- binding result [15]: binds
- Kd [11]: 4 µM
- fold lower affinity than for ERL1^LRR–TMM^LRR [16]: ~10 fold

B2: TMM^LRR, extracellular LRR domain of TOO MANY MOUTHS (TMM) (domain or fragment)
chain: MTNDGARTEPDEQDAVYDIMRATGNDWAAAIPDVCRGRWHGIECMPDQDNVYHVVSLSFGALSDDTAFPTCDPQRSYVSESLTRLKHLKALFFYRCLGRAPQRIPAFLGRLGSSLQTLVLRENGFLGPIPDELGNLTNLKVLDLHKNHLNGSIPLSFNRFSGLRSLDLSGNRLTGSIPGFVLPALSVLDLNQNLLTGPVPPTLTSCGSLIKIDLSRNRVTGPIPESINRLNQLVLLDLSYNRLSGPFPSSLQGLNSLQALMLKGNTKFSTTIPENAFKGLKNLMILVLSNTNIQGSIPKSLTRLNSLRVLHLEGNNLTGEIPLEFRDVKHLSELRLNDNSLTGPVPFERDTVWRMRRKLRLYNNAGLCVNRDSDLDDAFGSKSGSTVRLCDAETSRPAPSGTVQHLSREEDGALPDGATDVSST
- stoichiometry N [17]: ~1
- stoichiometry N [18]: ~1
